The source made the active and inactive calls. The rule behind the calls is not given here.

The values below come from ChEMBL document CHEMBL2146414, “Lignan derivatives from Krameria lappacea roots inhibit acute inflammation in vivo and pro-inflammatory mediators in vitro” (J Nat Prod, 2011).

Assay [1] has as its target T1, Prostaglandin G/H synthase 2 (Ovis aries, UniProt P79208).
T1 sequence (P79208 whole entry): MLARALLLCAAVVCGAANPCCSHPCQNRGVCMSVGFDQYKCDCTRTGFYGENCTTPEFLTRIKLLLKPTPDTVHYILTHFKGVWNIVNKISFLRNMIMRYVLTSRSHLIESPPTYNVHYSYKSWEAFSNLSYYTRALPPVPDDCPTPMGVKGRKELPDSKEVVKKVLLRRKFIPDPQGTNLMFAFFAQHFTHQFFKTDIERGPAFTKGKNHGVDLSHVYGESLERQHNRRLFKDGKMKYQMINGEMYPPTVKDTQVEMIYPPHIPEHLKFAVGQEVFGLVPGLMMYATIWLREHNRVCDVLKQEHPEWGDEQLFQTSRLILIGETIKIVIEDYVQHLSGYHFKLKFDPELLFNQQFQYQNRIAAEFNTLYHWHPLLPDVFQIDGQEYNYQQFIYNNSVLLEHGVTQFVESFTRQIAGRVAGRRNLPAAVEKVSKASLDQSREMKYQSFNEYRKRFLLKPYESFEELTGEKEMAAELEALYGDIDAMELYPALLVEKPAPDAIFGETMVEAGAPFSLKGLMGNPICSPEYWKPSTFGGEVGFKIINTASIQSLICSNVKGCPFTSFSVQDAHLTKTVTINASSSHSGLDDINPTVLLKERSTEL
In words: Inhibition of sheep placental COX2 assessed as PGE2 production by enzyme immunoassay.

The target of assay [2] is T2, Prostaglandin G/H synthase 1 (Ovis aries, UniProt P05979).
T2 sequence (P05979 whole entry): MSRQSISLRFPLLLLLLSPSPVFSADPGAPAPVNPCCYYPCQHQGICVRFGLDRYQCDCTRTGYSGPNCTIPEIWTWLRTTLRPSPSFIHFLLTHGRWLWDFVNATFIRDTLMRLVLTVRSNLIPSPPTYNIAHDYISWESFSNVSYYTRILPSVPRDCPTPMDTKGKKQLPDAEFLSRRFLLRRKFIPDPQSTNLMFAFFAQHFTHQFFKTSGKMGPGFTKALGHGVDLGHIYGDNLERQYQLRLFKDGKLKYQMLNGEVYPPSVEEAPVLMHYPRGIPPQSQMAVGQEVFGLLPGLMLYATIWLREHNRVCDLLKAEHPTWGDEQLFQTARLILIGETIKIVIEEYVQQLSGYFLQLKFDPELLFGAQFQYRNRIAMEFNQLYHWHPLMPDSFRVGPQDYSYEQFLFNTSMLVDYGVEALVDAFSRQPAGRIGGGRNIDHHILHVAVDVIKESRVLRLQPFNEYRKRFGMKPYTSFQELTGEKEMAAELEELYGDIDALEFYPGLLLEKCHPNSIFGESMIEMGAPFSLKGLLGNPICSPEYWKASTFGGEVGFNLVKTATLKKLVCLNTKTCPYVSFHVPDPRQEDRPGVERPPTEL
The experiment in a line: Inhibition of ram seminal vesicle COX1 assessed as PGE2 production by enzyme immunoassay. The method, boiled down: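 Purified PGHS-1 from ram seminal vesicles; PGE2 product measured by competitive EIA; samples in ethanol. IC50 from at least three concentrations, duplicates, at least three independent experiments, by nonlinear regression.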

In assay [3] the target is T3, Peroxisome proliferator-activated receptor gamma (Homo sapiens) (UniProt P37231).
T3 sequence (whole entry): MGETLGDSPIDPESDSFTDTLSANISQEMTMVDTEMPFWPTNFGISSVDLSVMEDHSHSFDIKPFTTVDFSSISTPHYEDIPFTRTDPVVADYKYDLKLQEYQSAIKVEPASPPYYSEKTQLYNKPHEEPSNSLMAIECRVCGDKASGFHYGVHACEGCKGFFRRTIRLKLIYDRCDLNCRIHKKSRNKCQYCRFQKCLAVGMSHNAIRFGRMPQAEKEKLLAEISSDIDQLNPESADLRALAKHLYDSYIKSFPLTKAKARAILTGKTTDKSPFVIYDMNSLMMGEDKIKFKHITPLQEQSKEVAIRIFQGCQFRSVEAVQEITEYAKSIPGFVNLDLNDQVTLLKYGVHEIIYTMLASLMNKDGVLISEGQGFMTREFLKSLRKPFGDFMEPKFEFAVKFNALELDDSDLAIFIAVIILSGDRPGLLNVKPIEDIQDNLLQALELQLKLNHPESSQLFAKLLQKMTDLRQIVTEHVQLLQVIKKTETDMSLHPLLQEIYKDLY
The experiment in a line: Activation of PPARgamma transfected in HEK293 cells at 10 uM after 18 hrs by firefly luciferase reporter gene-based luminescence assay. In kind it is cell-based.

Assay [4] addresses T4, Glucocorticoid receptor (Homo sapiens) (UniProt P04150).
T4 sequence (whole entry): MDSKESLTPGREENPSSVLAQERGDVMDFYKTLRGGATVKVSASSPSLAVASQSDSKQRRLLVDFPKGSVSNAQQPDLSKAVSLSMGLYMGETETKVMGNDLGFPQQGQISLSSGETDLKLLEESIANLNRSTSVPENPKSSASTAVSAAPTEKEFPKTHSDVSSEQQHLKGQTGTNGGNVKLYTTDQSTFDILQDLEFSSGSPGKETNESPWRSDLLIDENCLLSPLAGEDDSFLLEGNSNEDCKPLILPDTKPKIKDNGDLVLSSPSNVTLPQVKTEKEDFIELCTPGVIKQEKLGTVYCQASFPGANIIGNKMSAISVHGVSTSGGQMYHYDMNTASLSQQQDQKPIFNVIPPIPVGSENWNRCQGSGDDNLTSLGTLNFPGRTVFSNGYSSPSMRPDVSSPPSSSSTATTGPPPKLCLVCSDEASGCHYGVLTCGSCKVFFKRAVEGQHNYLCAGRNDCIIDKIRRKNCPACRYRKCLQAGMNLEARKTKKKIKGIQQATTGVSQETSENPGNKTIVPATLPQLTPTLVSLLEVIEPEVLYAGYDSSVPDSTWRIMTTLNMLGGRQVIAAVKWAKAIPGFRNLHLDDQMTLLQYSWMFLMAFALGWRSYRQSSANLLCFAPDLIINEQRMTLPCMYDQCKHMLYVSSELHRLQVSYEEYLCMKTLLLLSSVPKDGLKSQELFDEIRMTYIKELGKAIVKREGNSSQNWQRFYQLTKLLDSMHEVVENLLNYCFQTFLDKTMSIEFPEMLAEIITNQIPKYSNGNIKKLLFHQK
The experiment in a line: Activation of GR transfected in HEK293 cells at 10 uM after 18 hrs by firefly luciferase reporter gene-based luminescence assay. In kind it is cell-based.

A further assay concerns Mus musculus. In words: Antiinflammatory activity in CD1 mouse ear dermatitis model assessed as inhibition of Croton oil-induced ear edema at 0.10 umol administered topically per cm'2 of ear measured after induction of dermatitis relative to untreated control. In kind it is functional. The method, boiled down: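 Male CD-1 mice (28–32 g), anesthetized with ketamine 145 mg/kg i.p.; right ear (about 1 cm2) given 80 μg croton oil in 15 μL acetone, with test substance co-applied in acetone; left ear left untreated. Controls received irritant only. 6 mm punches taken from both ears; edema = weight difference treated minus untreated; % inhibition vs controls. ID50 by graphic interpolation of log dose–effect curves; ANOVA with Dunnett's test.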

The test system of assay [5] is Radical scavenging activity. In words: Antioxidant activity assessed as DPPH free radical scavenging activity after 30 mins by spectrophotometry. In kind it is functional.

As for `C/C=C/c1ccc2oc(-c3ccc(O)cc3)cc2c1`, the IC50 in assay [1] worked out at 2 µM; in assay [2], 18.3 µM. In addition, the result in assay [3] and in assay [4] was inactive. In the assay with Mus musculus, the “inhibition (INH)” value was found to be 14%.

Regarding `COc1cc(O)ccc1-c1cc2cc(CCCO)ccc2o1`, the IC50 in assay [1] was > 50 µM; in assay [2] it was > 50 µM; in assay [5], “Dose-dependent effect”; in assay [5] (read-out: IC50) it was 37.7 µM. In addition, the result in assay [3] and in assay [4] was inactive. The “inhibition (INH)” value in the assay on Mus musculus is listed as 13%.

`C/C=C/c1ccc2oc(-c3ccc(O)cc3O)cc2c1`: the IC50 was 7.1 µM in assay [1], 3.8 µM in assay [2], “Dose-dependent effect” in assay [5] and 22.1 µM in assay [5] (read-out: IC50). For the same compound, the result in assay [3] and in assay [4] was inactive. For the same compound, the “inhibition (INH)” value in the assay with Mus musculus is given as 15%.

For the compound `C/C=C/c1ccc2oc(-c3ccc(OC)cc3O)cc2c1` [RATANIAPHENOL I], the IC50 was > 50 µM in assay [1], > 50 µM in assay [2], “Dose-dependent effect” in assay [5] and 24.2 µM in assay [5] (read-out: IC50). Moreover, the result in assay [3] and in assay [4] was inactive. Besides, the “inhibition (INH)” value in the assay on Mus musculus is 9%.

In the case of `COc1ccc(-c2cc3cc(CCCO)ccc3o2)c(O)c1`, the IC50 was > 50 µM in assay [1], > 50 µM in assay [2], “Dose-dependent effect” in assay [5] and 42.3 µM in assay [5] (read-out: IC50). Moreover, the outcome in assay [3] and in assay [4] was inactive. For the same compound, in the assay on Mus musculus, the “inhibition (INH)” value turned out to be 25%.

For the compound `C[C@@H]1[C@H](C)[C@@H](c2ccc(O)cc2)O[C@@H]1c1ccc(O)cc1`, the IC50 in assay [1] and in assay [2] was > 50 µM throughout. Further, the outcome in assay [3] and in assay [4] was inactive. Moreover, the “inhibition (INH)” value in the assay on Mus musculus turned out to be 19%.

In the case of `C[C@@H]1[C@H](C)[C@@H](c2ccc(O)cc2)O[C@H]1c1ccc(O)cc1`, the IC50 in assay [1] and in assay [2] was > 50 µM in each case. For the same compound, the outcome in assay [3] and in assay [4] was inactive. In addition, the “inhibition (INH)” value with Mus musculus was 14%.

On to `C/C=C/c1ccc2oc(-c3ccc(O)cc3OC)cc2c1` [RATANIAPHENOL III], for which the IC50 was 7.6 µM in assay [1], 2.7 µM in assay [2], “Dose-dependent effect” in assay [5] and 36.3 µM in assay [5] (read-out: IC50). The result in assay [3] and in assay [4] was inactive. The “inhibition (INH)” value in the assay with Mus musculus amounted to 12%.

In the case of `C/C=C/c1ccc2oc(-c3ccc(O)cc3)c(C)c2c1` [RATANIAPHENOL II], the IC50 in assay [1] amounted to 1.7 µM; in assay [2], 3 µM. The result in assay [3] and in assay [4] was inactive. In addition, the “inhibition (INH)” value with Mus musculus was found to be 13%.

Take `C/C=C/c1ccc2c(c1)[C@@H](C)[C@H](c1ccc(O)cc1)O2`: the IC50 in assay [1] and in assay [2] was > 50 µM each time. The result in assay [3] and in assay [4] was inactive. The “inhibition (INH)” value in the assay on Mus musculus was 25%.

Take `C/C=C/c1ccc2c(c1)[C@H](CO)[C@@H](c1ccc(O)cc1)O2`: the IC50 in assay [1] and in assay [2] was > 50 µM throughout. In addition, the outcome in assay [3] and in assay [4] was inactive. Further, in the assay with Mus musculus, the “inhibition (INH)” value came to 17%.
